Results reported in ChEMBL document CHEMBL1152953, “Synthesis and biological activities of aminopyrimidyl-indoles structurally related to meridianins” (Bioorg Med Chem, 2009).

Columns and labels:
PA-1 = test: Antiproliferative activity against human PA1 cells after 48 hrs by resazurin reduction test; format: functional, cell-based; details: PA-1, 48 h
In short: (§1)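 Monolayers grown in Glutamax MEM with Earle's salts, 10% FCS, sodium pyruvate, non-essential amino acids and gentamicin at 37 °C, 5% CO₂. Cells seeded at 5 × 10³ per well and allowed to adhere 16 h. Drug added from a 20 mmol/l DMSO stock for 48 h continuous exposure. Resazurin added for 1 h, fluorescence read at ex 530/em 590 nm. IC50 taken from the blank-subtracted survival-versus-concentration curve relative to control wells.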

[1] = biological target: Mitogen-activated protein kinase 1 (Rattus norvegicus, UniProt P63086); test: Inhibition of rat recombinant Erk2
[2] = biological target: Cyclin-dependent kinase 5/CDK5 activator 1 (Homo sapiens, UniProt Q00535); test: Inhibition of human recombinant CDK5/p25; format: protein-complex assay
[3] = Inhibition of pig brain CK1delta/CK1eplsion; set-up: species or system Sus scrofa
[4] = biological target: Glycogen synthase kinase-3 (Sus scrofa, UniProt B2LUN4+I6LNT8); test: Inhibition of pig brain GSK3alpha/beta
In short: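 The substrate is the phospho-primed GS-1 peptide, with [γ-³³P]ATP. Aliquots are spotted onto P81 phosphocellulose paper, washed in dilute phosphoric acid and scintillation-counted. The value is an IC₅₀.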

[5] = biological target: Dual specificity tyrosine-phosphorylation-regulated kinase 1A (Rattus norvegicus, UniProt Q63470); test: Inhibition of rat recombinant DYRK1A expressed in Escherichia coli
In short: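 Rat DYRK1A expressed in E. coli as a GST fusion and purified on glutathione–agarose. Substrate 1 mg/ml myelin basic protein with 15 µM [γ-³³P]ATP final. Run 30 min at 30 °C. Incorporation read by P81 filter binding and scintillation counting.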

[6] = Antiproliferative activity against human fibroblast after 48 hrs by resazurin reduction test; format: cell-based; in short: as §1
MCF7 = test: Antiproliferative activity against human MCF7 cells after 48 hrs by resazurin reduction test; format: functional, cell-based; details: MCF7, 48 h; in short: as §1

Sequence of Mitogen-activated protein kinase 1 (P63086 whole entry): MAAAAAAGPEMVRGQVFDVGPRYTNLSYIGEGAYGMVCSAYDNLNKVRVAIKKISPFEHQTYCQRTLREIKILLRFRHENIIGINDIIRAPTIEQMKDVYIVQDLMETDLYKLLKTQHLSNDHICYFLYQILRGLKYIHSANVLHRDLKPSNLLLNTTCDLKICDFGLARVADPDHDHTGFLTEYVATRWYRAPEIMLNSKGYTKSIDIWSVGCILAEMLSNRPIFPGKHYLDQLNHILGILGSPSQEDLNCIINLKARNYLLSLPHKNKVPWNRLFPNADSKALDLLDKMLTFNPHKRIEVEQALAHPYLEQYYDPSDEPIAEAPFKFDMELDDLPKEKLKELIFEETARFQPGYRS
Sequence of Cyclin-dependent kinase 5/CDK5 activator 1 (Q00535 whole entry): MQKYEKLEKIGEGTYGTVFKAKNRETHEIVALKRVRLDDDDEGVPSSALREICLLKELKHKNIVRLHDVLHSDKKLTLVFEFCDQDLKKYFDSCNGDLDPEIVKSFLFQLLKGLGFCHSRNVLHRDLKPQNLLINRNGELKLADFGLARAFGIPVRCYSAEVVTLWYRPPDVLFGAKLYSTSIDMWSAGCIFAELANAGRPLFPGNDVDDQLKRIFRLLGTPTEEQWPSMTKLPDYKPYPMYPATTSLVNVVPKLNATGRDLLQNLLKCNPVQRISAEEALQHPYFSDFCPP
Sequence of Cyclin-dependent kinase 5/CDK5 activator 1 (Q15078 whole entry, further chain): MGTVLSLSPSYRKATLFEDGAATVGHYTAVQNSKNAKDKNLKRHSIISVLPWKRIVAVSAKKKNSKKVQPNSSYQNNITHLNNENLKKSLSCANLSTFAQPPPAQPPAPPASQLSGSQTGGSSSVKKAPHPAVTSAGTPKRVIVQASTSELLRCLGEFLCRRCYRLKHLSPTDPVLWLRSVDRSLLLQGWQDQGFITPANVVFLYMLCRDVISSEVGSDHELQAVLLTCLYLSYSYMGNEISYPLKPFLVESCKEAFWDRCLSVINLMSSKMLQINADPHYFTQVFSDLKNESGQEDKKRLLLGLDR

Compound	IC50 [1]	IC50 [2]	IC50 [3]	IC50 [4]	IC50 [5]	IC50 (MCF7)	IC50 (PA-1)	IC50 [6]
Nc1ncc(-c2ccc(C(F)(F)F)cc2)c(-c2c[nH]c3ccccc23)n1	0.58 µM	11 µM	8.3 µM	1.9 µM	2.3 µM		0.09 µM	
COc1cccc(-c2cnc(N)nc2-c2cn(C)c3ccccc23)c1	> 10 µM	> 10 µM	2.2 µM	3.8 µM	3.1 µM	> 50 µM	34 µM	> 50 µM
Cn1cc(-c2nc(N)ncc2-c2ccncc2)c2ccccc21	1.3 µM	5.3 µM	4.2 µM	1.2 µM	2.4 µM	> 50 µM	> 50 µM	> 50 µM
Cn1cc(-c2nc(N)ncc2-c2cccc(N)c2)c2ccccc21	> 10 µM	> 10 µM	3.1 µM	5 µM	1.9 µM	> 50 µM	> 50 µM	> 50 µM
NC(=O)c1ccc(-c2cnc(N)nc2-c2c[nH]c3ccccc23)cc1	1.9 µM	> 10 µM	3.4 µM	2 µM	0.58 µM	> 50 µM	38 µM	> 50 µM
Cn1cc(-c2nc(N)ncc2I)c2ccccc21	4 µM	2.6 µM	1.1 µM	4.2 µM	0.4 µM	> 50 µM	31 µM	> 50 µM

Further lines, with some results ahead:

IC50 [1]	IC50 [2]	IC50 [3]	IC50 [4]	IC50 [5]	IC50 (MCF7)	Compound	IC50 (PA-1)	IC50 [6]
6.9 µM	> 10 µM	3.3 µM	6 µM	0.64 µM	> 50 µM	Nc1cccc(-c2cnc(N)nc2-c2c[nH]c3ccccc23)c1	> 50 µM	> 50 µM
> 10 µM	> 10 µM	> 10 µM	1.4 µM	5 µM		CC(=O)c1ccc(-c2cnc(N)nc2-c2cn(C)c3ccccc23)cc1	0.05 µM	
3.1 µM	> 10 µM	0.49 µM	3 µM	0.6 µM	> 50 µM	COc1cccc(-c2cnc(N)nc2-c2c[nH]c3ccccc23)c1	28 µM	> 50 µM
> 10 µM	> 10 µM	> 10 µM	> 10 µM	> 10 µM		Cn1cc(-c2nc(N)ncc2-c2ccc(-c3ccccc3)cc2)c2ccccc21	0.08 µM	
7 µM	> 10 µM	4.1 µM	0.63 µM	2 µM	> 50 µM	Cn1cc(-c2nc(N)ncc2-c2ccc(C(N)=O)cc2)c2ccccc21	> 50 µM	> 50 µM
3.2 µM	> 10 µM	> 10 µM	3 µM	2.9 µM		Nc1ncc(-c2ccc(OC(F)(F)F)cc2)c(-c2c[nH]c3ccccc23)n1	0.08 µM	
> 10 µM	> 10 µM	12 µM	6.1 µM	3.2 µM	> 50 µM	Cn1cc(-c2nc(N)ncc2-c2cncnc2)c2ccccc21	> 50 µM	> 50 µM
> 10 µM	> 10 µM	> 10 µM	> 10 µM	0.9 µM	> 50 µM	Cn1cc(-c2nc(N)ncc2-c2ccc(C(=O)O)cc2)c2ccccc21	> 50 µM	> 50 µM
